CAL PDZ FP-1: untagged CAL PDZ binding inhibitors, primary screen, biochemical, fluorescence polarization, HTS; purified CAL PDZ, TMR-peptide fluorescence polarization, 1 h; inhibition, % at 24.9 µM; Golgi-associated PDZ and coiled-coil motif-containing protein (Homo sapiens), Q9HD26; hit rate 0.92% among 300,000;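 active means mean inhibition of at least 30% with at least half of replicates also reaching 30%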
CAL PDZ FP-2: CAL PDZ peptide-binding inhibitors, primary screen, biochemical, fluorescence polarization, Cer-tagged CAL PDZ, HTS; purified CAL PDZ, TMR-peptide fluorescence polarization, 1 h; inhibition, % at 20 µM; Golgi-associated PDZ and coiled-coil motif-containing protein (Homo sapiens), Q9HD26; hit rate 0.02% among 330,000;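 active means highest replicate inhibition of at least 40%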
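System: purified tagged CAL PDZ domain construct (CerCALP). Schedule: 1 h incubation at room temperature before polarization reading. Medium: 25 mM sodium phosphate pH 7.4, 150 mM NaCl, TCEP, IgG, Thesit. Read-out: percent inhibition from loss of millipolarization. Measured by: FP readout, S and P plane fluorescence. Probe or stimulus: fluorescent TMR peptide probe.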
ARNT-TACC3 inh: disruptors of ARNT/TACC3 protein interaction, primary screen, biochemical, AlphaScreen, single concentration | inhibition, % at 9.99 µM | Transforming acidic coiled-coil-containing protein 3 (Homo sapiens), Q9Y6A5 | AlphaScreen His-ARNT PAS-B/GST-TACC3 binding, luminescence; TACC3 fragment carries E629A point mutation | AID 623870, 2012 | hit rate 0.66% among 390,000;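 active means mean inhibition of replicates at least 50% and at least half of replicates each reaching 50%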
A number is an active result; - = inactive; . = no result shown; + = active, no number. Compounds with a hit are over-represented: about 1.2% of the library has one in this group of screens.

SMILES	CAL PDZ FP-1	CAL PDZ FP-2	ARNT-TACC3 inh
Cc1cccc(N2CCN(c3nc4ccccc4n4cnnc34)CC2)c1C	-	-	-
O=C(Cc1ccccc1)NCC(=O)N1CCc2ccccc2C1	-	-	-
O=C(NC1CCCCC1)c1cc(-c2ccc(F)cc2)on1	-	-	-
COC(=O)c1c(C)oc2ccc(N(C(C)=O)S(=O)(=O)c3ccccc3)cc12	-	-	-
COc1ccc(NC(=O)COC(=O)Cc2coc3cc(OC)ccc23)c(OC)c1	-	-	-
COc1ccccc1-c1ccc([C@@H]2[C@@H](C#N)N(C(=O)c3cccnc3)[C@@H]2CO)cc1	.	.	-
Nn1c(-c2ccccn2)nnc1-c1ccccn1	-	-	79
COc1cccc(S(=O)(=O)Nc2ccc3c(c2)C(=O)N(C)[C@H]2CC[C@@H](CC(=O)O)O[C@@H]2CO3)c1	.	.	-
CCN(CC)c1ccc(/C=N/N=C(N)N)c(O)c1	-	-	48
C[C@@H]1CCCCO[C@H](CN(C)S(=O)(=O)c2ccc(Cl)cc2)[C@@H](C)CN([C@@H](C)CO)C(=O)c2cc(NC(=O)CCC(F)(F)F)ccc2O1	.	.	-
Cc1nn(-c2ccccc2)c(C)c1C(=O)Nc1nnc(-c2ccco2)o1	-	-	49
CCOC(=O)COc1coc(CN2CCN(c3ccc(F)cc3)CC2)cc1=O	41	-	-
Cc1ccc(S(=O)(=O)N(C)C[C@@H]2Oc3ccc(NC(=O)Nc4c(C)noc4C)cc3C(=O)N([C@@H](C)CO)C[C@H]2C)cc1	.	.	-
Cc1n[nH]c(=O)nc1N/N=C/c1ccco1	-	-	53.0
Cc1ccc(NC(=O)CSc2nnc(-c3ccco3)o2)cc1	-	-	-
CCC(=O)N1C[C@@H](C)[C@H](OC)CN(C)C(=O)c2cc(NC(=O)C3CCCCC3)ccc2OC[C@@H]1C	.	.	-
N/C(=N\NS(=O)(=O)c1ccccc1)c1ccccn1	-	-	66.5
Cc1ccccc1-c1cnc2c(c1)C(=O)N([C@@H](C)CO)C[C@@H](C)[C@@H](CN(C)Cc1cncnc1)O2	.	.	-
CN(C)C(=O)C[C@@H]1C[C@H]2c3cc(NS(=O)(=O)c4ccc(F)cc4)ccc3O[C@H]2[C@H](CO)O1	.	.	-
COc1ccc(NC(=O)N(C)C[C@H]2OCCCC[C@H](C)Oc3ccc(NC(=O)c4ccncc4)cc3C(=O)N([C@@H](C)CO)C[C@@H]2C)cc1	.	.	-
COc1ccc(Nc2ncc(C(=O)N3CCC(C(N)=O)CC3)c3ccccc23)cc1	71.5	-	-
CCC(=O)Nc1ccc2c(c1)C(=O)N(C)C[C@@H](OC)[C@@H](C)CN(C(=O)c1cnccn1)[C@@H](C)CO2	.	.	-
O=C(C[C@H]1CC[C@@H]2[C@H](COC[C@H](O)CN2C(=O)c2cccnc2)O1)NC1Cc2ccccc2C1	.	.	-
Cc1ccc(C(=O)N/N=C/c2ccc(-c3cccc(Cl)c3)o2)cn1	-	-	-
O=C(CC(F)(F)F)N1C[C@@H]2[C@H](c3ccccc31)[C@H](CO)N2C(=O)Cc1cccnc1	.	.	-
SMILES	CAL PDZ FP-1	CAL PDZ FP-2	ARNT-TACC3 inh
O=C(Cn1cnc(S(=O)(=O)N2CCCC2)c1)Nc1cccc(Br)c1	50	-	-
COc1ccc(-c2cnc3c(c2)C(=O)N([C@@H](C)CO)C[C@@H](C)[C@@H](CN(C)C)O3)cc1	.	.	-
Cc1cc2nc3s/c(=C/c4ccc(-c5ccccc5C(=O)O)o4)c(=O)n3c2cc1C	-	-	-
C[C@H](CO)N1C[C@H](C)[C@H](CN(C)S(=O)(=O)c2ccccc2)OCCCC[C@H](C)Oc2ccc(NS(C)(=O)=O)cc2C1=O	.	.	-
CCOC(=O)C1=NNC(C(=O)c2ccc(C)cc2)C1c1ccc(C)cc1 (stereo not drawn)	-	-	-
O=C(C[C@@H]1CC[C@H](NC(=O)c2ccc(F)cc2)[C@H](CO)O1)NCCc1ccncc1	.	.	-
Cn1c(SCC(N)=O)nnc1-c1ccc(S(=O)(=O)N2CCCC2)cc1	41.8	-	-
CC(O)CNCCCOc1cccc(Oc2ccccc2)c1 (stereo not drawn)	111	134	-
Cc1ccc(Cn2ncc3c(NCCN(C)C)ncnc32)cc1	-	-	-
O=C(c1ccco1)N1CCN(Cc2cc(=O)oc3cc(O)ccc23)CC1	48	-	-
COc1ccc(S(=O)(=O)Nc2cccc3c2O[C@H](CN(C)CC2CC2)[C@H](C)CN([C@@H](C)CO)C3=O)cc1	.	.	-
Cc1noc(C)c1NC(=O)Nc1ccc2c(c1)C(=O)N([C@H](C)CO)C[C@@H](C)[C@H](CN(C)C)OCCCC[C@H](C)O2	.	.	-
O=C(CSc1ccccn1)N1CCCC(Nc2ccccc2)C1 (stereo not drawn)	.	-	-
CCn1ncc(/C=N/N=C2\CCC3C4CCc5cc(O)ccc5C4CCC23C)c1C (stereo not drawn)	46	-	-
CC(C)NC(=O)N(C)C[C@H]1Oc2c(NC(=O)NC3CCCCC3)cccc2C(=O)N([C@@H](C)CO)C[C@@H]1C	.	.	-
O=C(CCCn1cnc([N+](=O)[O-])n1)Nc1cc(Cl)ccc1O	-	-	-
c1cnn(Cc2cnc(N3CCOCC3)s2)c1	61.1	-	-
O=C(NCCCC1CCCC1)C1CCC(=O)N(Cc2cccc(C(F)(F)F)c2)C1 (stereo not drawn)	-	-	-
C=C(C)Cn1c(Sc2nc3ccccc3[nH]2)nc2c1c(=O)[nH]c(=O)n2C	35.1	-	-
COc1cc(OCC(=O)NC(C)C)cc2c1C(=O)O[C@@H](C)CCCC(=O)CCCCC2	46.3	.	-
O=C(Cc1ccccn1)N[C@@H]1CC[C@@H](CCNC(=O)c2cc(Cl)cc(Cl)c2)O[C@@H]1CO	.	.	-
O=[N+]([O-])c1ccc2nc(-c3ccncc3)[nH]c2c1	+	-	-
Cc1nn(CC(=O)N/N=C/c2cccs2)c(C)c1[N+](=O)[O-]	-	-	-
Cc1ccc(S(=O)(=O)N(C)C[C@@H]2OCCCC[C@@H](C)Oc3ccc(N(C)C)cc3C(=O)N([C@H](C)CO)C[C@H]2C)cc1	.	.	-
CO[C@H]1CN(C)C(=O)c2ccc(NS(=O)(=O)c3ccc(Cl)cc3)cc2OC[C@@H](C)NC[C@@H]1C	.	.	-
SMILES	CAL PDZ FP-1	CAL PDZ FP-2	ARNT-TACC3 inh
S=C(Nc1ccccc1Cl)NC1CCN(Cc2ccccc2)CC1	-	-	-
O=C(C[C@H]1C=C[C@@H](NC(=O)Nc2ccc(F)cc2)[C@@H](CO)O1)NCc1cccc(F)c1	.	.	-
Cc1ccc(C(=O)NCc2ccc3c(c2)OCO3)cc1C	-	-	-
CCCCCN1CSC(=S)N(Cc2ccccc2)C1	46	-	-
O=c1c2cc(N3CCOCC3)ccc2[nH]c(=S)n1CCc1ccccc1	-	-	-
C[C@@H]1CN([C@H](C)CO)C(=O)c2cc(NC(=O)C3CC3)ccc2O[C@H]1CN(C)C	.	.	49
O=C(NCC1CC1)[C@H]1[C@H](CO)[C@H]2Cn3c(ccc(-c4cccc(F)c4)c3=O)[C@H]2N1CC1CC1	.	.	-

Compound activity (PubChem)
